Source: ChEMBL document CHEMBL4251754, “Identification of a Potent Tryptophan-Based TRPM8 Antagonist With in Vivo Analgesic Activity” (J Med Chem, 2018)
Calls of active or inactive are those of the source. The rule behind the calls is not given here.

What was measured:
[1] = target: T1, Transient receptor potential cation channel subfamily M member 8 (Rattus norvegicus, UniProt Q8R455); experiment: Antagonist activity at rat TRPM8 expressed in HEK293 cells assessed as reduction in menthol-induced calcium flux incubated for 60 mins by Fluo-4 NW-dye based fluorimetric assay; assay type: cell-based
T1 sequence (Q8R455 whole entry): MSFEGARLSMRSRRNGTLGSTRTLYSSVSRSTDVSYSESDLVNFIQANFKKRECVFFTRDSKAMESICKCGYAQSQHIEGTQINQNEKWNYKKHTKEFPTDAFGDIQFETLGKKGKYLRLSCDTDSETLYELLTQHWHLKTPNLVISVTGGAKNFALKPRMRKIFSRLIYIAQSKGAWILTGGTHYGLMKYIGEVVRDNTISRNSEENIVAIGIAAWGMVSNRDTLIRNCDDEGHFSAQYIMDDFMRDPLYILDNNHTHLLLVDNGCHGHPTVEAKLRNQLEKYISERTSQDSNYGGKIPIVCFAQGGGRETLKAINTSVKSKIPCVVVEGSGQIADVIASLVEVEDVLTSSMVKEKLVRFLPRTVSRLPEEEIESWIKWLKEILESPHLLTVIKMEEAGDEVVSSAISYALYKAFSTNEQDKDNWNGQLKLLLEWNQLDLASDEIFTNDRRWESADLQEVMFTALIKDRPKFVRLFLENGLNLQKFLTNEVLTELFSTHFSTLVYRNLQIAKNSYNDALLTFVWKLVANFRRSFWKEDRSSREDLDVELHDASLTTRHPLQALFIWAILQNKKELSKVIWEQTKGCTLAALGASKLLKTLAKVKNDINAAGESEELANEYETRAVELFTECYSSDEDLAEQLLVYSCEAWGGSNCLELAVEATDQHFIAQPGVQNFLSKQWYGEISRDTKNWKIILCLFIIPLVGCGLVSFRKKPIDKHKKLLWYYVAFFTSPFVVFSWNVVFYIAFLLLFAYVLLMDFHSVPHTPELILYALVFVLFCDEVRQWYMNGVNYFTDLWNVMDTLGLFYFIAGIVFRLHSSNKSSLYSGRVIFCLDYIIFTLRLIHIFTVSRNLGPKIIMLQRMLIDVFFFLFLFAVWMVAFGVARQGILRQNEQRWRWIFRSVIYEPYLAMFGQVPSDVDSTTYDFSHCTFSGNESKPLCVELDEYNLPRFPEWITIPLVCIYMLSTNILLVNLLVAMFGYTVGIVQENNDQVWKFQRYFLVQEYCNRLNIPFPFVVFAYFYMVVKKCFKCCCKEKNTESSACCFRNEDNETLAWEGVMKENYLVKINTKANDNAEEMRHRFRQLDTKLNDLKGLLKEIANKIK
Outline: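 HEK293 cells stably expressing rat TRPM8, seeded 2 days ahead, loaded with Fluo-4 NW containing 2.5 mM probenecid; compounds in DMSO, 60 min at 37 °C in darkness. Four baseline cycles, 100 μM menthol stimulation, 15 further cycles read (ex 485/em 535 nm). Normalized to menthol + 10 μM AMTB coexposure; DMSO controls.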

[2] = target: Transient receptor potential cation channel subfamily M member 8 (Rattus norvegicus) (UniProt Q8R455); experiment: Antagonist activity at rat TRPM8 expressed in HEK293 cells at 500 nM assessed as reduction in menthol-induced channel currents by whole cell patch clamp method; assay type: cell-based
Chain of Transient receptor potential cation channel subfamily M member 8 (Rattus norvegicus) (Q8R455 whole entry, looked up): as the sequence (Q8R455 whole entry) above
Outline: (§1)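 HEK293 cells transiently transfected with rat TRPM8 cDNA plus EGFP marker, recorded 24 h later by whole-cell patch clamp on EGFP-positive cells (3–5 MΩ pipettes). Extracellular (mM): 138 NaCl, 5.4 KCl, 2 CaCl2, 1 MgCl2, 10 glucose, 10 HEPES, pH 7.4. Currents evoked by 500 μM menthol, read at +80 and −80 mV; compound added during menthol exposure.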

[3] = target: Transient receptor potential cation channel subfamily V member 1 (Mus musculus) (UniProt Q704Y3); experiment: Antagonist activity at mouse TRPV1 expressed in human SH-SY5Y cells assessed as inhibition of capsaicin induced calcium influx at 0.001 to 100 uM incubated for 60 mins by Fluo-4 NW-dye based fluorimetric assay; assay type: cell-based
Chain of Transient receptor potential cation channel subfamily V member 1 (Mus musculus) (Q704Y3 whole entry): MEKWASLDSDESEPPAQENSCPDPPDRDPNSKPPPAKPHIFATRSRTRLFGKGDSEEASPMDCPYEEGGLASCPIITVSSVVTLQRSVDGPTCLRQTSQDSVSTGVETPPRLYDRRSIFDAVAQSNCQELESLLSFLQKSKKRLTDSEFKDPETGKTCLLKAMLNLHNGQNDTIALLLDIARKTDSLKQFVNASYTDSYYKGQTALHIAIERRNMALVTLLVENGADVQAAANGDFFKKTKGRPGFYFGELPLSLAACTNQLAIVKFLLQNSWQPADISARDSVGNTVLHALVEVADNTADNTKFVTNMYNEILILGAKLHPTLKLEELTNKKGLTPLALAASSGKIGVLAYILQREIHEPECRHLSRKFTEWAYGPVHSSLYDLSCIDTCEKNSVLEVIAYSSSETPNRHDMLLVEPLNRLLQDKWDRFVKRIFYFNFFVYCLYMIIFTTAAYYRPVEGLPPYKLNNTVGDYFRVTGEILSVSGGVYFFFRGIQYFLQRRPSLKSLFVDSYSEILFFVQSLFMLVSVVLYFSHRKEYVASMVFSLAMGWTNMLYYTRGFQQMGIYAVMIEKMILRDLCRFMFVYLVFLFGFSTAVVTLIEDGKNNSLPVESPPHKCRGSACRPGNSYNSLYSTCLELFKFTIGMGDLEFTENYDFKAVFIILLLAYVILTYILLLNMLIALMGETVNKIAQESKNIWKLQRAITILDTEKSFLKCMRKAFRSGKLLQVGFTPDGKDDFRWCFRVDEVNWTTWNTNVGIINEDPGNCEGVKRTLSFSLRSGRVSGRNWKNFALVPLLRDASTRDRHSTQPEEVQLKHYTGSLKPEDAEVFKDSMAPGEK
Outline: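 SH-SY5Y cells stably expressing mouse TRPV1, seeded 2 days before, loaded with Fluo-4 NW plus 2.5 mM probenecid; compounds in DMSO added, 60 min at 37 °C in darkness. Four baseline cycles, then 10 μM capsaicin, recorded 15 more cycles (ex 485/em 535 nm). Signal normalized to capsaicin + 10 μM ruthenium red coexposure.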

[4] = target: Transient receptor potential cation channel subfamily M member 8 (Rattus norvegicus) (UniProt Q8R455); experiment: Reversible antagonist activity at rat TRPM8 expressed in HEK293 cells at 500 nM assessed as reduction in menthol-induced channel currents measured after drug wash out by whole cell patch clamp method; assay type: cell-based; outline: as §1
[5] = target: Transient receptor potential cation channel subfamily M member 8 (Rattus norvegicus) (UniProt Q8R455); experiment: (§2) Antagonist activity at rat TRPM8 expressed in HEK293 cells assessed as reduction in menthol-induced channel currents by whole cell patch clamp method; assay type: cell-based
Outline: (§3)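 HEK293 cells grown in DMEM/10% FBS, plated on poly-L-lysine coverslips, transiently transfected 24 h later with rat TRPM8 cDNA (3.6 μg) plus EGFP marker (total cDNA 4 μg). Whole-cell recordings 24 h post-transfection on EGFP-positive cells, 3–5 MΩ pipettes. Extracellular solution (mM): 138 NaCl, 5.4 KCl, 2 CaCl2, 1 MgCl2, 10 glucose, 10 HEPES, pH 7.4. Currents evoked by 500 μM menthol, monitored at +80 and −80 mV.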

[6] = target: T1, Transient receptor potential cation channel subfamily M member 8; experiment: as §2; assay type: cell-based; outline: as §3
[7] = target: Transient receptor potential cation channel subfamily M member 8 (Homo sapiens, UniProt Q7Z2W7); experiment: Antagonist activity at TRPM8 (unknown origin) assessed as reduction in menthol-induced calcium influx
Chain of Transient receptor potential cation channel subfamily M member 8 (Homo sapiens, UniProt Q7Z2W7) (Q7Z2W7 whole entry): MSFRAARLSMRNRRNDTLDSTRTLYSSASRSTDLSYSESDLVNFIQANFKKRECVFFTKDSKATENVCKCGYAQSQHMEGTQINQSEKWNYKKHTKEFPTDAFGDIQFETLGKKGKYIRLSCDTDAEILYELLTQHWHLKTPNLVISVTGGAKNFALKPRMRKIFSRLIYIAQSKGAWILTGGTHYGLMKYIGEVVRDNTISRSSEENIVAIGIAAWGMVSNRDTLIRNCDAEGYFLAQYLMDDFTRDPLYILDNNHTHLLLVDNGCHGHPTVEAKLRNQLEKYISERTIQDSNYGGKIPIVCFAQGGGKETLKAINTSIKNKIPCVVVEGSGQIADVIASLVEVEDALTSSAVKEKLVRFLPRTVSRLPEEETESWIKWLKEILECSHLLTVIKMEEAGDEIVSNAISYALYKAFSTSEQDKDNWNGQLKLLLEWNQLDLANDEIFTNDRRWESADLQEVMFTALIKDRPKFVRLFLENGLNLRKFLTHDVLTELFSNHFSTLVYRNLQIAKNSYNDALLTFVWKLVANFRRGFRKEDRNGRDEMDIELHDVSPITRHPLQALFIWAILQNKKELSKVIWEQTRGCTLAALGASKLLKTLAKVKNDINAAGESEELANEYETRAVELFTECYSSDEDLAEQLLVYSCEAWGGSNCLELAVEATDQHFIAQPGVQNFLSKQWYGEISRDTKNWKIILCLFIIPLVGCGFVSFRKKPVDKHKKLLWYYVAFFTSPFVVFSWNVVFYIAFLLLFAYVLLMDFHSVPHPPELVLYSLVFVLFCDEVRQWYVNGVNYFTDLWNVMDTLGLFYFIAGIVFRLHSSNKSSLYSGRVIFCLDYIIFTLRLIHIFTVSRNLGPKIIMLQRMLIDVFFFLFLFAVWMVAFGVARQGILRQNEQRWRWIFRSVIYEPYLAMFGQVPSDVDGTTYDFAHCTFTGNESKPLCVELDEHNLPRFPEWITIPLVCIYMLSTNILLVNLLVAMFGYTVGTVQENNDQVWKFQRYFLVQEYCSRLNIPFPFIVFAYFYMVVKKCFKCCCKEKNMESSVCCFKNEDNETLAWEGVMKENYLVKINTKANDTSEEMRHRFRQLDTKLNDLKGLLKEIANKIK
Outline: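 HEK293 cells stably expressing rat TRPM8, seeded 2 days ahead, loaded with Fluo-4 NW plus 2.5 mM probenecid. Compounds in DMSO preincubated 60 min at 37 °C in the dark. Four baseline cycles, then stimulation with 100 μM menthol and 15 further read cycles (ex 485, em 535 nm). Signal normalized to menthol + 10 μM AMTB coexposure. DMSO vehicle controls.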

[8] = Apparent permeability of the compound in 0.01 M phosphate buffer at pH 7.4 at 0.5 mM after 24 hrs by PAMPA; assay type: ADME
Outline: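 Donor at 0.5 mM, diluted from 10 mM DMSO stock into 0.01 M phosphate buffer pH 7.4. Filter coated with 1% phosphatidylcholine in dodecane; acceptor is 5% DMSO in phosphate buffer. Incubated 24 h at room temperature with gentle shaking. Acceptor analysed by HPLC-UV at 220 nm against no-membrane references. Papp from Faller-modified Sugano equation; triplicate, with propranolol and furosemide as references.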

[9] = target: Transient receptor potential cation channel subfamily M member 8 (Rattus norvegicus) (UniProt Q8R455); experiment: Reversible antagonist activity at rat TRPM8 expressed in HEK293 cells at 100 nM assessed as reduction in menthol-induced channel currents measured after drug wash out by whole cell patch clamp method; assay type: cell-based
[10] = target: Transient receptor potential cation channel subfamily M member 8 (Rattus norvegicus) (UniProt Q8R455); experiment: Antagonist activity at rat TRPM8 expressed in HEK293 cells at 100 nM assessed as reduction in menthol-induced channel currents by whole cell patch clamp method; assay type: cell-based
[11] = Drug metabolism in mouse serum assessed as (S)-2-(Dibenzylamino)-3-(1H-indol-3-yl)propanoic Acid formation after 15 to 60 mins by HPLC analysis; assay type: ADME, cell-free
Outline: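 DMSO stock diluted 1:1000 in mouse serum (from retro-orbital blood) and stirred at 37 °C. Samples taken at 15, 30 and 60 min, extracted with dichloromethane, then analysed by C18 HPLC (0.1% TFA water/acetonitrile gradient, 220 nm) for parent and acid metabolite. Blank serum checked for interfering peaks; acetylsalicylic acid used to verify hydrolytic activity. Triplicate.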

Mus musculus [12] = experiment: Antinociceptive activity in C57Bl/6J mouse assessed as inhibition of icilin induced wet-dog shakes at 30 mg/kg, sc pretreated 30 mins before icillin addition and measured after 30 mins by wet-dog shakes assay; assay type: functional
Outline: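 Male C57 mice, 5 weeks, ~30 g, acclimatized 30 min on two consecutive days. Compound (DMSO stock diluted in saline) given s.c. at 1, 10 or 30 mg/kg 30 min before icilin 10 mg/kg i.p. (20% DMSO/1% Tween 80). Wet-dog shakes counted over 30 min; mean ± SEM, n = 6; two-way ANOVA, Bonferroni.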

Mus musculus [13] = experiment: Antinociceptive activity in sc dosed C57Bl/6J mouse assessed as inhibition of icilin induced wet-dog shakes pretreated 30 mins before icillin addition and measured after 30 mins by wet-dog shakes assay; assay type: functional, organism-based
Outline: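 Male C57 mice, 5 weeks, ~30 g, acclimatized 30 min on two consecutive days. Compound (1, 10, 30 mg/kg; DMSO stock diluted in saline) or vehicle given s.c. 30 min before icilin 10 mg/kg i.p. (in 20% DMSO/1% Tween 80 in water). Gabapentin 25 mg/kg s.c. given 60 min before icilin. Wet-dog shakes counted over 30 min. Mean ± SEM, n = 6; two-way ANOVA with Bonferroni test.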

[14] = Chemical stability of compound in phosphate buffer at pH 7.4 after 15 to 60 mins by HPLC analysis; assay type: physicochemical
Outline: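 DMSO stock (10 mg/mL) diluted 1:100 in phosphate buffer and stirred at 37 °C. At 15, 30 and 60 min, extracted with dichloromethane (1:1), dried under nitrogen, reconstituted in methanol and filtered. Analysed by C18 HPLC with a 0.1% TFA water/acetonitrile gradient (5–90% B over 7 min), 0.5 mL/min, 220 nm detection. Triplicate.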

Mus musculus [15] = experiment: Antinociceptive activity in sc dosed C57/BL6 mouse assessed as inhibition of oxaliplatin induced cold allodynia administered as single dose injected into plantar surface of right hind paw on day 7 post oxaliplatin treatment and measured after 15 to 30 mins by acetone drop method; assay type: functional, organism-based
Outline: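 Male C57 mice, 5 weeks, ~30 g. Oxaliplatin 6 mg/kg given on days 1, 3 and 5, with saline and 5% mannitol i.p.; tested on day 7. Antagonist stock in DMSO, diluted in saline, 0.1–1 μg injected in 25 μL into the plantar surface of the right hind paw. Acetone drop test after ~30 min habituation; paw sampled twice (~5 min apart) and averaged.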

Mus musculus [16] = experiment: Antinociceptive activity in C57Bl/6J mouse assessed as inhibition of icilin induced wet-dog shakes at 25 mg/kg, sc pretreated 1 hr before icillin addition and measured after 30 mins by wet-dog shakes assay; assay type: functional, organism-based
Outline: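 Male C57 mice, 5 weeks, ~30 g, acclimatized 30 min on two consecutive days. Gabapentin in saline, 25 mg/kg s.c. 60 min before icilin (10 mg/kg i.p. in 20% DMSO/1% Tween 80). Wet-dog shakes counted over 30 min; mean ± SEM, n = 6; two-way ANOVA with Bonferroni.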

For `c1ccc(CN(CCc2c[nH]c3ccccc23)Cc2ccccc2)cc1`, the IC50 [1] was 3.2 µM.
For `O=C(CN1CCc2c([nH]c3ccccc23)C1c1ccccc1)c1ccccc1` (racemic), the IC50 [1] was 1.6 µM.
In the case of `O=[N+]([O-])c1ccc(Sc2[nH]c3ccccc3c2CCN(Cc2ccccc2)Cc2ccccc2)c([N+](=O)[O-])c1`, the IC50 [1] is reported as 2.2 µM.
`O=[N+]([O-])c1ccc(CN2CCc3c([nH]c4ccccc34)C2c2ccccc2)cc1` (racemic) showed an IC50 [1] of 3.3 µM.
Work on `c1cc2c3c(cccc3c1)CN(CCc1c[nH]c3ccccc13)C2` yielded an IC50 [1] of 11.8 µM.
In the case of `c1ccc(CN(CCc2c[nH]c3ccccc23)CC2CCCCC2)cc1`, the inhibition [2] is reported as “Active”, the IC50 [1] is reported as 0.6 µM and the inhibition [3] is reported as “inactive”. The inhibition [4] was “Active”, the inhibition [5] was “Dose-dependent effect” and the IC50 [6] was 0.0035 µM.
For `CC(C)(C)c1ccc(NC(=O)N2CCN(c3ncccc3Cl)CC2)cc1`, the IC50 [7] was 0.475 µM.
For `O=C(O)c1ccc(CN2CCc3c([nH]c4ccccc34)C2c2ccccc2)cc1` (racemic), the IC50 [1] was greater than 100 µM.
With `COC(=O)[C@H](Cc1c[nH]c2ccccc12)N(Cc1ccccc1)Cc1ccccc1` the Papp at 24 h, 500 µM [8] was 9.7 nm/s, the inhibition [9] was “Active” and the IC50 [1] was 0.04 µM. For the same compound, the inhibition [10] was “Active”, the Drug metabolism [11] was “Metabolite_Detected” and the inhibition in vivo at 30 mg/kg (Mus musculus [12]) was 63%. For the same compound, the inhibition (Mus musculus [13]) was “Dose-dependent effect”, the inhibition [3] was “inactive” and the Stability [14] was “Stable”. The inhibition (Mus musculus [15]) was “Dose-dependent effect”, the inhibition [5] was “Dose-dependent effect” and the IC50 [6] was 0.0002 µM.
In the case of `Cn1cc(CCN(Cc2ccccc2)Cc2ccccc2)c2ccccc21`, the IC50 [1] is reported as 3.3 µM.
`c1ccc(COc2ccc3[nH]cc(CCN(Cc4ccccc4)Cc4ccccc4)c3c2)cc1` gave an IC50 [1] of 1.9 µM.
Compound `COC(=O)[C@@H](Cc1c[nH]c2ccccc12)N(Cc1ccccc1)Cc1ccccc1` has an IC50 [6] of 0.865 µM.
In the case of `NCC1(CC(=O)O)CCCCC1`, the inhibition (Mus musculus [16]) is reported as “Active”.
With `Cc1cccc(COc2ccccc2C(=O)N(CCCN)Cc2cccs2)c1` the IC50 [1] was 6.5 µM.
`O=[N+]([O-])c1ccc(CN(CCc2c[nH]c3ccccc23)Cc2ccccc2)cc1` gave an IC50 [1] of 3 µM.
`O=C(O)[C@H](Cc1c[nH]c2ccccc12)N(Cc1ccccc1)Cc1ccccc1` showed a Papp at 24 h, 500 µM [8] of 31.7 nm/s and an IC50 [1] of 8.2 µM.
